Active and inactive are the calls of the source. No cut-off for these calls is given here.
Legend:
[1] = target: Acetylcholinesterase (Electrophorus electricus, UniProt O42275); assay: Inhibition of electric eel AchE using ATC as substrate preincubated with enzyme for 5 mins followed by substrate addition for 5 mins by Ellman's method
Method in brief: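 Electric eel AChE at 0.384 U/mL final, with DTNB in 0.1 M phosphate pH 8.0. […] ATC solution (0.00375 M) added; A412 after 5 min. Run in triplicate; IC50 by nonlinear regression of residual activity versus concentration.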

[2] = target: Cholinesterase (Equus caballus, UniProt P81908); assay: Inhibition of equine serum BuChE using BTC as substrate preincubated with enzyme for 5 mins followed by substrate addition for 5 mins by Ellman's method; assay type: cell-free
Chain of Cholinesterase (Equus caballus, UniProt P81908) (P81908 whole entry): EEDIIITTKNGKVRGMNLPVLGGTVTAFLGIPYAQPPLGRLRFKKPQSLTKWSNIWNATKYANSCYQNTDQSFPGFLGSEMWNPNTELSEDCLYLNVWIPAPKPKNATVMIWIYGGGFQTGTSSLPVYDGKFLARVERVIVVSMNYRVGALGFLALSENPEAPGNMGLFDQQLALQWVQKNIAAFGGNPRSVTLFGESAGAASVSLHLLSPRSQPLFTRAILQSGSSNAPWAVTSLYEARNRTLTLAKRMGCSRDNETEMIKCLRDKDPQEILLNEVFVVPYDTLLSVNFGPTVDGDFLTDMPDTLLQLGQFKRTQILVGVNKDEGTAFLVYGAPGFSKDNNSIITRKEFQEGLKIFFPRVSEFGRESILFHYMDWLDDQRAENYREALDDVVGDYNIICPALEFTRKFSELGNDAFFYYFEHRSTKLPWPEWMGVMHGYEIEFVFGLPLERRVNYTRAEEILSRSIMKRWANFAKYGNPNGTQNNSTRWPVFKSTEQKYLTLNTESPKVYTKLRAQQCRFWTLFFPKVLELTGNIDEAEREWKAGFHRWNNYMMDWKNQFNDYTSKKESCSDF

[3] = target: 5-hydroxytryptamine receptor 6 (Homo sapiens, UniProt P50406); assay: Displacement of [3H]LSD from human 5HT6 receptor expressed in CHO-K1 membrane incubated for 60 mins by solid scintillation counting analysis; assay type: cell membranes
Chain of 5-hydroxytryptamine receptor 6 (P50406 whole entry): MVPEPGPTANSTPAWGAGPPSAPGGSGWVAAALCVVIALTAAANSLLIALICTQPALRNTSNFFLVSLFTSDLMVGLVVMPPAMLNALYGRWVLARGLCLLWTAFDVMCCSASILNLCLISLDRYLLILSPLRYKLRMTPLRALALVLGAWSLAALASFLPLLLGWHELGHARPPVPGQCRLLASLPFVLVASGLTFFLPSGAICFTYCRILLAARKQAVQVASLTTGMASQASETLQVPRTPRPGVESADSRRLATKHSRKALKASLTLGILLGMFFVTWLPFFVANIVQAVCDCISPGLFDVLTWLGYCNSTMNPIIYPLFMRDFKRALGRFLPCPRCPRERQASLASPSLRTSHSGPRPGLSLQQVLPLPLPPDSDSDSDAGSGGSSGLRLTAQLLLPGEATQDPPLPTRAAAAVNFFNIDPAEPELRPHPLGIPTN

[4] = target: T1, Cholinesterase (Homo sapiens, UniProt P06276); assay: Inhibition of BuChE in human plasma using BTC as substrate at 10 uM preincubated with enzyme for 5 mins followed by substrate addition for 5 mins by Ellman's method relative to control; assay type: cell-free; conditions: time 10.0 min
T1 sequence (P06276 whole entry): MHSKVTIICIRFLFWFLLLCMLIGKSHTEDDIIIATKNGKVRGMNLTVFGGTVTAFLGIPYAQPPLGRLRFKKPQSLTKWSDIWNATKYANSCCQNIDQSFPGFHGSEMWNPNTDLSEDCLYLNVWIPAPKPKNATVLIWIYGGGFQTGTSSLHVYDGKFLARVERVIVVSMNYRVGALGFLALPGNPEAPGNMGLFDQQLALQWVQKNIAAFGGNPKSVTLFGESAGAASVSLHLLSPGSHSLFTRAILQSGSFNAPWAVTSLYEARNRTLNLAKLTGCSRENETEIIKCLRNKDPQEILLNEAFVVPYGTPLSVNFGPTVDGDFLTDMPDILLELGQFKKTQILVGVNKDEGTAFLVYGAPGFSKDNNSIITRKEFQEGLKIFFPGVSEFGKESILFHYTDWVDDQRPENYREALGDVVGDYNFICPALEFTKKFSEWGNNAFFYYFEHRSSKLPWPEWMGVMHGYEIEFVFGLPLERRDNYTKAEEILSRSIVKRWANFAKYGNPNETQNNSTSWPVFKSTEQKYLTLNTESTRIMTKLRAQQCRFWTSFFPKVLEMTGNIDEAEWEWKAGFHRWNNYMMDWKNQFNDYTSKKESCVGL
Method in brief: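 Human plasma BuChE at 0.384 U/mL final, with DTNB in 0.1 M phosphate buffer pH 8.0. Compound at 10 µM screened, preincubated 5 min at 36 °C.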

[5] = target: Amyloid-beta precursor protein (Homo sapiens) (UniProt P05067); assay: Inhibition of amyloid beta (1 to 42) (unknown origin) self aggregation at 10 uM incubated for 24 to 48 hrs by Thioflavin-T based fluorometric assay; conditions: time lower […], time upper 48.0 hrs
Chain of Amyloid-beta precursor protein (Homo sapiens) (P05067 whole entry): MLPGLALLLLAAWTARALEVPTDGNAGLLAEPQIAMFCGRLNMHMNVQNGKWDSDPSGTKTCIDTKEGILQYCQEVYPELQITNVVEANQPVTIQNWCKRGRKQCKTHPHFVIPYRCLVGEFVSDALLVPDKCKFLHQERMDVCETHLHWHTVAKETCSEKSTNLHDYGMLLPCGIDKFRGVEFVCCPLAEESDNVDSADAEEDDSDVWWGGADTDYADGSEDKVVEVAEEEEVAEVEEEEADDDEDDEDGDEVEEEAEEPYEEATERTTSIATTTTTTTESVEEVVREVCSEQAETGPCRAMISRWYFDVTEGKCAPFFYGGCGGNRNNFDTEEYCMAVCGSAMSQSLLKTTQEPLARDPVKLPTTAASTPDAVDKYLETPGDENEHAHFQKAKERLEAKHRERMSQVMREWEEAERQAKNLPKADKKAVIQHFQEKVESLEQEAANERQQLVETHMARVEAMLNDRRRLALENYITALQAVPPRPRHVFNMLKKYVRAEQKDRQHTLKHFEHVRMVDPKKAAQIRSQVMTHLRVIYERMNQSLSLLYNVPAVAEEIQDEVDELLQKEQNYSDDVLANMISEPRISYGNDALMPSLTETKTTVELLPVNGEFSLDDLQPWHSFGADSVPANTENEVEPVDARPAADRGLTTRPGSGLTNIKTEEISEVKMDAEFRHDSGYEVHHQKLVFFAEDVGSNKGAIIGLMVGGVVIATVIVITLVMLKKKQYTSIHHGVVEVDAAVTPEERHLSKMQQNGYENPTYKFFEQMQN

[6] = target: Cholinesterase (Equus caballus) (UniProt P81908); assay: Reversible inhibition of equine serum BuChE using BTC as substrate at 10XIC50 preincubated with 100-fold diluted enzyme for 120 mins followed by substrate addition and measured after 5 mins by 100-fold dilution assay; assay type: cell-free; conditions: time 125.0 min
Chain of Cholinesterase (Equus caballus) (P81908 whole entry): as the sequence (P81908 whole entry) above
Method in brief: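 Equine BuChE preincubated with inhibitor at 100-fold the final enzyme concentration for 30, 60 or 120 min at 25 °C. Then diluted 100-fold into 0.1 M phosphate pH 8 with DTNB. BTC (0.00375 M) added; A412 read after 5 min. Activity recovery compared with enzyme/vehicle blanks; two independent experiments, each in quadruplicate.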

[7] = target: T1, Cholinesterase; assay: Inhibition of BuChE in human plasma using BTC as substrate preincubated with enzyme for 5 mins followed by substrate addition for 5 mins by Ellman's method; assay type: cell-free
Method in brief: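 Human plasma BuChE at 0.384 U/mL final, with DTNB in 0.1 M phosphate pH 8.0. […] BTC solution (0.00375 M) added; A412 after 5 min. Run in triplicate; IC50 from nonlinear regression of residual activity versus concentration.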

[8] = Metabolic stability in mouse liver microsomes assessed as parent compound remaining at 50 microM preincubated for 5 mins followed by incubation with NADPH regenerating system for 120 mins by UPLC-MS analysis; assay type: ADME, Microsome; conditions: time 125 min, read-out: Stability
Method in brief: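 Mouse liver microsomes 1 mg/mL in 0.1 M Tris-HCl pH 7.4 with 50 μM compound, preincubated 5 min at 37 °C, then started with NADPH regeneration system; stopped after 120 min at 37 °C with cold methanol, centrifuged, supernatant analysed by UPLC-MS for remaining parent and metabolites. Verapamil served as reference.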

[9] = Cytotoxicity against human HepG2 cells assessed as non-toxic concentration incubated for 72 hrs by MTS assay; assay type: cell-based; conditions: read-out: MNCC
Method in brief: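 HepG2 cells grown in MEM with 2 mM glutamine, 1% NEAA, 10% FBS at 37 °C, 5% CO2. Compounds tested in quadruplicate at 0.1, 1, 10 and 100 μM for 72 h; viability read by MTS (CellTiter 96 AQueous) assay. Doxorubicin 1 μM and CCCP 10 μM served as positive controls.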

[10] = target: Amyloid-beta precursor protein (Homo sapiens) (UniProt P05067); assay: Inhibition of self-induced aggregation of amyloid beta (1 to 42) (unknown origin) expressed in Escherichia coli BL21(DE3) at 10 uM incubated for 60 mins by fluorescence based analysis

Chain of Acetylcholinesterase (O42275 whole entry): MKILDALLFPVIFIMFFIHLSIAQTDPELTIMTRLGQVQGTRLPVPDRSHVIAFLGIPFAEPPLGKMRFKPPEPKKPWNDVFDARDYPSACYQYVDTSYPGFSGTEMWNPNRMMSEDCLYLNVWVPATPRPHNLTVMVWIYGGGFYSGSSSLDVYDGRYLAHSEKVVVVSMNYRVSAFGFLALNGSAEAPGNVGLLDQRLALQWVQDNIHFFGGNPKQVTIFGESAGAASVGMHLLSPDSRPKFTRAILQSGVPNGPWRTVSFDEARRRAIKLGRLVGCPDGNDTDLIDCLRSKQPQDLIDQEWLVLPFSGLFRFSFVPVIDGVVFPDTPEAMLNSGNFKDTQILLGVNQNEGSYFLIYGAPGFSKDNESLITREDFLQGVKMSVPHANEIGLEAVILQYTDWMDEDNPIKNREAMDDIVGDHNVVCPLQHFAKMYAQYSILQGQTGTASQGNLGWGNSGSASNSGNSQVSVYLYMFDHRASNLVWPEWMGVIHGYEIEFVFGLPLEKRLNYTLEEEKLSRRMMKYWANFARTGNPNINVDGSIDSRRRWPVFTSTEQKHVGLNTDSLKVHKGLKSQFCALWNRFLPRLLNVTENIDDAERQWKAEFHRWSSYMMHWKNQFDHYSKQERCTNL

| SMILES | IC50 [1] [nM] | IC50 [2] [nM] | Ki [3] [nM] | inhibition [4] [%] | inhibition [5] [%] | inhibition [6] | IC50 [7] [nM] | remaining at 2 h, 50 µM [8] [%] | MNTC at 72 h [9] [µM] | inhibition [10] [%] |
| --- | --- | --- | --- | --- | --- | --- | --- | --- | --- | --- |
| Cc1cccc(CNCCOc2cccc3c2CC(=O)N3Cc2ccccc2)c1 | 1280 | 1850 | 53 | < 50 | 58.5 | – | – | – | – | – |
| CC(C)(C)OC(=O)N1CCCC(CNCCOc2cccc3c2ccn3Cc2ccccc2)C1 (stereo not given) | – | 11 | 369 | > 50 | 79.4 | Active | 115 | – | – | – |
| CC(C)(C)OC(=O)N1CCCC(CNCCOc2cccc3c2ccn3S(=O)(=O)c2ccccc2)C1 (stereo not given) | – | 125 | – | – | – | – | 206 | 0 | ≤ 1 | – |
| O=S(=O)(c1ccccc1)n1ccc2c(OCCNCC3CCCNC3)cccc21 (stereo not given) | – | 2260 | 75 | < 50 | 27.3 | – | – | – | – | – |
| O=S(=O)(c1ccccc1)n1ccc2c(OCCNCc3ccccc3Cl)cccc21 | – | 881 | – | – | – | – | 10500 | – | – | – |
| CC(=O)Oc1cccc(CNCCOc2cccc3c2ccn3S(=O)(=O)c2ccccc2)c1 | – | 474 | – | – | – | – | 5620 | – | – | – |
| O=C1Cc2c(OCCNCc3ccccc3)cccc2N1Cc1ccccc1 | 1710 | 4430 | 55 | < 50 | 42.4 | – | – | – | – | – |
| CC(C)(C)OC(=O)N1CCCC(CNCCOc2cccc3c2CCN3Cc2ccccc2)C1 (stereo not given) | – | 25.7 | 1080 | > 50 | 79.7 | Active | 175 | – | – | – |
| O=S(=O)(c1ccccc1)n1ccc2c(OCCNCc3ccc(F)cc3)cccc21 | – | 985 | 6 | < 50 | 40.5 | – | – | – | – | – |
| O=S(=O)(c1ccccc1)n1ccc2c(OCCNCc3cccc(Cl)c3)cccc21 | – | 580 | 5 | > 50 | < 20 | – | 11800 | – | – | – |
| CC(=O)Oc1ccc(CNCCOc2cccc3c2ccn3S(=O)(=O)c2cccc3ccccc23)cc1 | – | 261 | 24 | < 50 | < 20 | – | – | – | – | – |
| Cc1cccc(CNCCOc2cccc3c2ccn3S(=O)(=O)c2ccccc2)c1 | – | 401 | – | – | – | – | 2820 | – | – | – |
| COc1cccc(CNCCOc2cccc3c2ccn3S(=O)(=O)c2ccccc2)c1 | – | 1660 | 3.6 | < 50 | 27.6 | – | – | – | – | – |
| O=S(=O)(c1ccccc1)n1ccc2c(OCCNCc3ccccc3)cccc21 | – | 473 | – | – | – | – | 1610 | 57 | ≤ 10 | – |
| O=c1[nH]c2c(OCCNCc3ccccc3)cccc2n1Cc1ccccc1 | 1080 | 1840 | 144 | < 50 | 32.9 | – | – | – | – | – |
| CC(=O)Oc1ccc(CNCCOc2cccc3c2ccn3S(=O)(=O)c2ccccc2)cc1 | – | 228 | – | – | – | – | 1920 | – | – | – |
| COc1ccc(CNCCOc2cccc3c2ccn3S(=O)(=O)c2ccccc2)cc1OC | – | 3320 | 0.5 | < 50 | 36.8 | – | – | – | – | – |
| Cc1cccc(CNCCOc2cccc3c2CCN3S(=O)(=O)c2ccccc2)c1 | – | 2300 | 12 | < 50 | < 20 | – | – | – | – | – |
| O=S(=O)(c1ccccc1)n1ccc2c(OCCNCC3CC3)cccc21 | – | 2220 | 2.7 | < 50 | < 20 | – | – | – | – | – |
| COc1ccc(CNCCOc2cccc3c2ccn3S(=O)(=O)c2ccccc2)cc1 | – | 1330 | 1.4 | < 50 | 54.2 | – | – | – | – | – |
| Cc1cccc(CNCCOc2cccc3c2ccn3S(=O)(=O)c2cccc3ccccc23)c1 | – | 148 | 12 | < 50 | 23.6 | – | – | – | – | – |
| CC(C)(C)OC(=O)N1CCCC(CNCCOc2cccc3c2[nH]c(=O)n3Cc2ccccc2)C1 (stereo not given) | – | 467 | 155 | < 50 | 43.9 | – | – | – | – | – |
| c1ccc(CNCCOc2cccc3c2CCN3Cc2ccccc2)cc1 | – | 997 | 389 | < 50 | 72.5 | – | – | – | – | – |
| O=[N+]([O-])c1ccc(CNCCOc2cccc3c2ccn3S(=O)(=O)c2ccccc2)cc1 | – | 18300 | 22 | < 50 | 35.1 | – | – | – | – | – |
| O=S(=O)(c1ccccc1)n1ccc2c(OCCNCc3ccc(Cl)cc3)cccc21 | – | 1320 | 16 | < 50 | < 20 | – | – | – | – | – |
| CC(C)(C)OC(=O)N1CCCC(CNCCOc2cccc3c2CCN3S(=O)(=O)c2ccccc2)C1 (stereo not given) | – | 201 | – | – | – | – | 1360 | – | – | – |
| O=S(=O)(c1ccccc1)n1ccc2c(OCCNCC3CCCC3)cccc21 | – | 269 | – | – | – | – | 1360 | – | – | – |
| O=S(=O)(c1ccccc1)n1ccc2c(N3CCN(CCCCCCNc4c5c(nc6ccccc46)CCCC5)CC3)cccc21 | – | – | – | – | – | – | – | – | – | 30 |
| Cc1cccc(CNCCOc2cccc3c2[nH]c(=O)n3Cc2ccccc2)c1 | 1800 | 1500 | 207 | < 50 | 64.3 | – | – | – | – | – |
